Assay results from ChEMBL document CHEMBL4725346, “Syntheses and Evaluation of New Bisacridine Derivatives for Dual Binding of G-Quadruplex and i-Motif in Regulating Oncogene c-myc Expression” (J Med Chem, 2020).

Tests used:
U2OS = assay: Antiproliferative activity against human U2OS cells after 48 hrs by MTT assay; type: functional, cell-based
Procedure, shortened: (§1)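 Cells seeded at 5.0×10^3 per well, pre-incubated 12 h at 37 °C, 5% CO2, then exposed to compounds for 48 h; DMSO-only control. MTT (2.5 mg/mL) added for 4 h, formazan dissolved in DMSO, absorbance at 570 nm. Each dose tested in triplicate; IC50 from percentage survival relative to negative control.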

Quadruplex DNA [1] = assay: Binding affinity to c-myc promoter G-quadruplex/i-motif in human SiHa cells assessed as reduction in c-myc mRNA level at 1.25 uM incubated for 24 hrs by qRT-PCR analysis; type: cell-based; set-up: scale not given: the % may be the effect or the level left
Procedure, shortened: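 SiHa cells at 0, 0.625, 1.25 and 2.5 μM for 24 h; DMSO control. Total RNA extracted with TRIzol. 1.5 μg RNA reverse-transcribed with oligo dT18 and M-MLV (42 °C 60 min). PCR of 30 cycles (95/58/72 °C), products run on 1.2% agarose. β-actin as internal control; three repeats.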

SiHa [2] = assay: Induction of cell cycle arrest in human SiHa cells assessed as accumulation of cells at S phase at 0.15 uM after 24 hrs by propidium iodide staining based flow cytometry (reference value: 17.74%); type: functional
SiHa [3] = assay: Induction of apoptosis in human SiHa cells assessed as increase in cleaved caspase-7 level incubated for 24 hrs by Western blot analysis; type: functional, cell-based; details: dose microM 0.6-2.4, time 24.0 hrs
[4] = Stabilization of c-myc promoter i-motif DNA Py33 (unknown origin) assessed as increase in slower migration band incubated overnight by silver staining based PAGE analysis
Procedure, shortened: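 Py33 (3 µM) co-annealed with increasing ligand in 1× BPES pH 6.8 at 95 °C for 5 min, cooled, held at 4 °C overnight. Run on native 20% acrylamide in 1× TBE at 140 V for 5 h at 5 °C, then silver-stained.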

SiHa [5] = assay: Induction of cell cycle arrest in human SiHa cells assessed as accumulation of cells at G0/G1 phase at 0.15 uM after 24 hrs by propidium iodide staining based flow cytometry (reference value: 42.28%); type: functional
Huh-7 = assay: Antiproliferative activity against human Huh-7 cells after 48 hrs by MTT assay; type: functional, cell-based; details: Huh-7, 48 h; procedure, shortened: as §1
SiHa [6] = assay: Induction of apoptosis in human SiHa cells assessed as early apoptotic cells at 2.4 uM after 24 hrs by annexin V/FITC-propidium iodide staining-based flow cytometric method ( Rvb = 0.3%); type: functional
Quadruplex DNA [7] = assay: Binding affinity to c-myc promoter G-quadruplex/i-motif in human Raji cells assessed as reduction in c-myc mRNA transcription incubated for 24 hrs; type: cell-based; details: dose microM 0.16-2.5, time 24.0 hrs
Quadruplex DNA [8] = assay: Binding affinity to c-myc wild-type promoter G-quadruplex/i-motif (unknown origin) expressed in human SiHa cells assessed as reduction in c-myc transcription by measuring decrease in ratio of renilla/firefly luciferase activity after 48 hrs by dual-luciferase reporter assay; type: cell-based; details: dose microM 0.025-0.1, time 48.0 hrs
Procedure, shortened: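 SiHa cells transfected with 200 ng psiCHECK2 plasmid carrying wild-type, mutant or deleted c-myc promoter. Compounds added 8 h after transfection, then incubated 48 h at 37 °C. Cells washed with ice-cold PBS; Renilla/firefly activity ratio read by dual-luciferase assay.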

[9] = Binding affinity to c-myc promoter i-motif DNA Py33 (unknown origin) at 20 uM by isothermal titration calorimetry
Procedure, shortened: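 ITC at 20 °C on degassed solutions. Cell held preformed DNA ([…]). Syringe held ligand in the same buffer (50 μM for Pu27, 20 μM for Py33). 28 injections of 10 μL at 4 min intervals. Heats of dilution from ligand-into-buffer runs subtracted before model fitting.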

SiHa [10] = assay: Induction of apoptosis in human SiHa cells assessed as decrease in caspase-7 level incubated for 24 hrs by Western blot analysis; type: functional, cell-based; details: dose microM 0.6-2.4, time 24.0 hrs
Quadruplex DNA [11] = assay: Binding affinity to c-myc promoter G-quadruplex/i-motif in human SiHa cells assessed as reduction in c-myc expression at 5 uM incubated for 24 hrs by Western blot analysis; type: cell-based; set-up: scale not given: the % may be the effect or the level left

Cc1ccc2nc3ccc(C)cc3c(NCCCNCCNCCCNc3c4cc(C)ccc4nc4ccc(C)cc34)c2c1
IC50 (U2OS): 310 nM
Activity (Quadruplex DNA [1]): 40.1%
Activity (SiHa [2]): 16.96%
Activity (SiHa [3]): Dose-dependent effect
Activity [4]: Dose-dependent effect
Activity (SiHa [5]): 37.96%
IC50 (Huh-7): 160 nM
Activity (SiHa [6]): 55.4%
Activity (Quadruplex DNA [7]): Dose-dependent effect
Activity (Quadruplex DNA [8]): Dose-dependent effect
Kd [9]: 650 nM
Activity (SiHa [10]): Dose-dependent effect
Activity (Quadruplex DNA [11]): < 92.2%
